Measured values published in ChEMBL document CHEMBL4422635, “Structure-Based Discovery of a Subtype-Selective Inhibitor Targeting a Transient Receptor Potential Vanilloid Channel” (J Med Chem, 2019).
Where a chain is given by its changes, count along the chain named. Activity calls are given as the source filed them. The calls are words filed in the database; no cut-off is given here.

Columns and labels:
Assay type in all cases: cell-based
[1] = target: T1, Transient receptor potential cation channel subfamily V member 3 (Mus musculus) (UniProt Q8K424); assay: Antagonist activity at mouse TRPV3 expressed in HEK293T cells assessed as inhibition of 2-APB evoked currents at 3 to 10 uM -60 mV holding potential by whole-cell patch clamp assay
T1 sequence (whole entry): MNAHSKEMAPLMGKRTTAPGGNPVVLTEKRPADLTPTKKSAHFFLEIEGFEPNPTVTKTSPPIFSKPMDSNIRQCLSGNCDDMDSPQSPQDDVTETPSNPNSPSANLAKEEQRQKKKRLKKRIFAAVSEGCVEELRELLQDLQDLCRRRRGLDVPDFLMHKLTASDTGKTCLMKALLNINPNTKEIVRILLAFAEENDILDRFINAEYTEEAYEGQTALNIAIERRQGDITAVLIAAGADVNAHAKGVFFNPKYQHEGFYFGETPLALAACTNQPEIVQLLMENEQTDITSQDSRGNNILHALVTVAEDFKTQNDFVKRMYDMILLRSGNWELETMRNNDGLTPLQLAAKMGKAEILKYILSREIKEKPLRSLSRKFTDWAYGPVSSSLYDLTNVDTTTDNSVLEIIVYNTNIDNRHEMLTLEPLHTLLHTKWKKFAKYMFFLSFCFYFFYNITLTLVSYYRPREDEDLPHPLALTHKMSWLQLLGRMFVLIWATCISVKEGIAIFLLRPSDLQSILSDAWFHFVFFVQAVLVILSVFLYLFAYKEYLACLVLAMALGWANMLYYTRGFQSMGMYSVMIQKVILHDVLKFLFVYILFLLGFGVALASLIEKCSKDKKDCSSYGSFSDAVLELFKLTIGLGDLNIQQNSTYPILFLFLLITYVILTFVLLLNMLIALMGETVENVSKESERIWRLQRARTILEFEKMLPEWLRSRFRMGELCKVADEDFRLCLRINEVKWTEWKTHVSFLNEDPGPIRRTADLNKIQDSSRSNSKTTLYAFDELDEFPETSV
Summary of the method: (§1)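 Whole-cell voltage clamp of transiently transfected HEK293T cells co-expressing GFP, recorded 36-96 h post-transfection. Hold -60 mV; pipettes 3-7 MΩ. Bath 165 mM NaCl, 10 mM HEPES pH 7.3; pipette 140 mM KCl, 10 mM HEPES pH 7.3. Room temperature (~25 °C). IC50 from Hill fits of I/I0, the current ratio after vs before inhibitor; mean ± SEM.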

[2] = tested on: T2, Transient receptor potential cation channel subfamily V member 2 (Mus musculus), Q9WTR1 [L505T]; assay: Antagonist activity at mouse TRPV2 L505T mutant expressed in HEK293T cells assessed as inhibition of 2-APB evoked currents at -60 mV holding potential by whole-cell patch clamp assay; summary of the method: as §1
T2 sequence (whole entry): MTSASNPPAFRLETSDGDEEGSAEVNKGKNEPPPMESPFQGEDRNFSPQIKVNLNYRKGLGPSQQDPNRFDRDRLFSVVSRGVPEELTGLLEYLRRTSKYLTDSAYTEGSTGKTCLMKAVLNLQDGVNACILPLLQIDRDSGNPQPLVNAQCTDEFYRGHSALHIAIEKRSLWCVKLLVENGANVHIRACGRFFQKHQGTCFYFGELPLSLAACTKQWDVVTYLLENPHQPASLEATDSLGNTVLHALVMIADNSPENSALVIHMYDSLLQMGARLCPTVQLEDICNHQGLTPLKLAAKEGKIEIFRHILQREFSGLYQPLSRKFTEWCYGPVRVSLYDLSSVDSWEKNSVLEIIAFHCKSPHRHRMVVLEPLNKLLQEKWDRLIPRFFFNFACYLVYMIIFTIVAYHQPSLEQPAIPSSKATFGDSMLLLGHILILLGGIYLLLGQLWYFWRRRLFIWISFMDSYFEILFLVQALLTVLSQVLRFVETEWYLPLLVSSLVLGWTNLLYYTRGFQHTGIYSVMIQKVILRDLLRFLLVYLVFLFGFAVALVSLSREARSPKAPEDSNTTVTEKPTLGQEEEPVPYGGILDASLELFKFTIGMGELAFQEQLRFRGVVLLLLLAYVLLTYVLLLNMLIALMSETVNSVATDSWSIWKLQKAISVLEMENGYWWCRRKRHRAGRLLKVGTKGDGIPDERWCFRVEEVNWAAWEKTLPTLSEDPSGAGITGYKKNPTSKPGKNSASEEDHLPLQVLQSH

[3] = tested on: T3, Transient receptor potential cation channel subfamily V member 2 (Mus musculus), Q9WTR1 [F467S]; assay: Antagonist activity at mouse TRPV2 F467S mutant expressed in HEK293T cells assessed as inhibition of 2-APB evoked currents at -60 mV holding potential by whole-cell patch clamp assay; summary of the method: as §1
T3 sequence (whole entry): T2 sequence (whole entry) with F467S, T505L

Mus musculus = species: Mus musculus; assay: Antagonist activity at mouse LPA-induced TRPV2/LPAR1 expressed in HEK293T cells assessed as inhibition of 2-APB evoked currents at 1 uM after 3 mins in presence of AM966 by whole-cell patch clamp assay; summary of the method: as §1

inhibition [1]: inactive
inhibition [2]: inactive
inhibition [3]: inactive
SMILES: CCCN(C)c1cc(C(F)(F)F)nc(SCCC(=O)NCc2ccco2)n1
inhibition (Mus musculus): inactive
